An excerpt weighted towards active compounds, which were near 4% of everything screened.
CHOP UPR activ = activators of apoptotic CHOP UPR arm, primary screen, cell-based, CHO-CHOP luciferase reporter, luminescence, uHTS | UPR activation; percent of tunicamycin response over DMSO baseline | activation, % at 10 µM | actives 0.34% (n = 330,000) | AID 449763, 2010;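 active means at 10 µM dose, activation of 40% or more, normalized to positive control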;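 further: 100% = tunicamycin at 10 µg/mL and 0% = DMSO alone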
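System: CHO CHOP reporter cells. Amount: 500 cells per well. Buffer or medium: F12 medium, 10% FBS. Compound dosing: one dose, 10 µM in 0.5% DMSO. Incubation: 6 h compound exposure at 37 °C after overnight seeding. Technique: Steady-Glo luciferase luminescence. Benchmarks: tunicamycin and DMSO controls.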
ABHD5 PLIN5 PPI = ABHD5-PLIN5 interaction inhibitors, primary screen, cell lysate, split luciferase complementation, luminescence; Split G. princeps luciferase complementation, 4 h; inhibition, % at 4 µM; Perilipin-5 (Homo sapiens) + 1-acylglycerol-3-phosphate O-acyltransferase ABHD5 (Homo …; AID 602281, 2012; actives 0.78% (n = 360,000);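 active means inhibition above the mean inhibition across every tested compound plus 3 SD, cut at about 22% in these data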;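 further: 0% = DMSO only wells and the 100% control is not disclosed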
Target sequence (Q00G26 whole entry, looked up): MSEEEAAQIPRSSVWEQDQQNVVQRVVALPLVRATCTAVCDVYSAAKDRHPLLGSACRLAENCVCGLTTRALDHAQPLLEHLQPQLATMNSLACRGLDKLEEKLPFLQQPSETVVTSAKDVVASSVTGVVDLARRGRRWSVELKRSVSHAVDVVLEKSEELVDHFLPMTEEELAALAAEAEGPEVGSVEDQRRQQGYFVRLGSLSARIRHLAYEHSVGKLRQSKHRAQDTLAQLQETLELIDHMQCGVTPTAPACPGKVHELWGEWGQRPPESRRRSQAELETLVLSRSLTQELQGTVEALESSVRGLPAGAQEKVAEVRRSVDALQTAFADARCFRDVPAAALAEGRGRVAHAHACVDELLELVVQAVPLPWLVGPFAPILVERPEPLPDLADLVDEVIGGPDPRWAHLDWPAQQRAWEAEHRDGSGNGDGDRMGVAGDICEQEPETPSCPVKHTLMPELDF
Target sequence (Q8WTS1 whole entry, looked up): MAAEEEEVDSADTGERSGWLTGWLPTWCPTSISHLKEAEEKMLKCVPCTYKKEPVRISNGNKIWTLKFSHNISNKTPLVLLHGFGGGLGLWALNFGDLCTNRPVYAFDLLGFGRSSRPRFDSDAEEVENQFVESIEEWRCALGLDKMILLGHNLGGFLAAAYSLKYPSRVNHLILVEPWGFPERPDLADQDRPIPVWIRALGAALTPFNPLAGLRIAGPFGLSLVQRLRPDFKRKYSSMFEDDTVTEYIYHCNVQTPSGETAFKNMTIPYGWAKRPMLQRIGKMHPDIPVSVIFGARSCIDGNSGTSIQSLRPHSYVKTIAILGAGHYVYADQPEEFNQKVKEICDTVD
UPR XBP1 act = activators of adaptive XBP1 UPR arm, primary screen, cell-based, CHO-XBP1 luciferase reporter, luminescence, uHTS; activation, % at 20 µM; IRE1-XBP1 UPR activation; percent of tunicamycin response, DMSO as zero; actives 0.33% (n = 330,000);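 active means versus positive control, 20 µM dose yields 30% or more activation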;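 further: 100% = tunicamycin at 10 µg/mL and 0% = DMSO only wells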
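Material: IRE1-XBP1 luciferase reporter CHO line / Quantity: one thousand reporter cells per well / Buffer or medium: F12 with 10% serum / Compound: 20 µM single concentration, DMSO 1% / Times: 6 h treatment, 37 °C / Detection: Steady-Glo luciferase glow luminescence, 10 min after reagent addition / Benchmarks: tunicamycin high, DMSO low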
Exocytosis inh = LAMP-1 surface exposure blockers, TALL-104 cells – cell-based, flow cytometry, MLPCN library, primary screen; TALL-104 LAMP-1 surface exposure; cells stimulated with thapsigargin and PMA; inhibition, % at 10 µM; actives 0.66% (n = 360,000); AID 651702, 2012;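 active means inhibition above about 55%, limit read from the data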
Mdm2 MdmX PPI = inhibitors of human Mdm2-MdmX association, primary screen, cell-based, luminescence, split luciferase, SaOS-2, uHTS; SaOS-2 split-luciferase Mdm2/MdmX complementation; inhibition, % at 8 µM; actives 3% (n = 330,000); AID 485346, 2010;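 active means inhibition of at least 50% at 8 µM in the primary screen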
Mdm2 MdmX conf = Mdm2-MdmX complex disruptors, retested hits, confirmation, luminescence, single concentration. actives 55% (n = 10,000). Mdm2-MdmX binding, luminescent assay. AID 489028, 2010. inhibition, % at 8 µM. shares compounds with Mdm2 MdmX PPI; in the data active means inhibition above about 40%
FLuc counter = full-length luciferase signal inhibition, confirmation, counter-screen for Mdm2/MdmX interaction inhibitor project, cell-based, single concentration, SaOS-2 | shares compounds with Mdm2 MdmX PPI | SaOS-2 full-length luciferase counterscreen, luminescence | inhibition, % at 8 µM | actives 77% (n = 6,200) | AID 504607, 2011;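 active means mean inhibition at 8 µM reaching about 37%, which flags the compound as non-specific, limit read from the data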;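 further: p53-null SaOS-2 cells with luciferase driven by a doxycycline-inducible promoter; compound on cells about two nights before reading with doxycycline added after day one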
* marks the source's active call; other numbers are inactive results; . = not tested or not shown.

SMILES	CHOP UPR activ	ABHD5 PLIN5 PPI	UPR XBP1 act	Exocytosis inh	Mdm2 MdmX PPI	Mdm2 MdmX conf	FLuc counter
COc1cccc(NC(=O)CSc2nc3n[nH]c(C)c3c(=N)n2-c2cccc(OC)c2)c1	-1	1	7	13	35	.	.
O=c1cc(N2CCN(c3ccccc3)CC2)[nH]c(=O)n1C1CCCCC1	-1	0	5	-3	67*	66*	56*
COc1cc(OC)c2c(-c3cccc(-c4ccc(N(C)C)cc4)c3)cc(=O)oc2c1	0	-4	5	-2	67*	56*	103*
Cn1c(=O)[nH]c(=O)c2c1nc(N1CCCCC1)n2CCSc1ncccn1	1	2	1	1	4	.	.
N=c1c2c(-c3ccccc3)c(-c3ccccc3)n(Cc3ccco3)c2ncn1CCCn1ccnc1	.	13	.	19	.	.	.
COc1ccc(NS(=O)(=O)c2ccc3nc(COc4ccc5ccccc5c4)[nH]c3c2)cc1	-1	1	-2	5	40	.	.
Cc1nc(N)nc(COc2ccccc2)n1	4	-3	0	0	-2	.	.
CN(c1ccc(OCC(=O)OCC(=O)Nc2ccc(Br)cc2)cc1)S(=O)(=O)c1cccs1	0	1	-2	-2	12	.	.
CC(C)c1ccc(NC(=O)[C@H](Cc2c[nH]c3ccccc23)NC(=O)[C@@H]2Cc3ccccc3CN2)cc1	2	1	-3	5	96*	79*	23
Cc1cc(C)n2nc(N)c(N=Nc3ccc4c(c3)OCO4)c2n1	3	-6	2	-8	57*	-26	.
O=C(NCCN1C(=O)S/C(=C\c2ccc(OC(F)F)cc2)C1=O)C1=COCCO1	2	9	3	-6	48	.	.
N#C/C(C(N)=O)=c1/ccc2c(c1)N1C3=C(CCCC3)CC3CCCCC31N=2 (stereo not given)	1	.	4	.	41	.	.
CSc1ccc(CN2CCN(S(=O)(=O)Cc3ccccc3)CC2)cc1	0	-12	-5	19	0	.	.
CCOC(=O)C1(N(CC)CC)Sc2cc(C)ccc2NC1=O (stereo not given)	0	-10	-2	-2	68*	69*	52*
COC(=O)CSc1nc(C)cc(C(F)(F)F)c1C#N	0	-11	-5	1	9	.	.
CC(=O)Nc1ccc(S(=O)(=O)NCCC(=O)OCc2csc(CC(=O)Nc3ccccc3C)n2)cc1	-3	2	-2	8	51*	1	.
COc1ccc(/C=N/NC(=O)CCn2c3ccccc3c3ccccc32)cc1O	-1	6	2	-2	53*	58*	60*
CN1C2CCC1/C(=C\c1ccc(F)cc1)C(=O)/C2=C/c1ccc(F)cc1	11	12	-1	-1	89*	53*	19
COc1ccc(C2CC(c3cccc(Cl)c3)=NN2c2ccc(S(N)(=O)=O)cc2)cc1 (stereo not given)	5	-10	1	3	68*	-3	.
CCn1c(SCC(=O)Nc2cc(C)on2)nc2sc3c(c2c1=O)CCCC3	-1	4	-3	-3	76*	54*	16

Compound activity: PubChem BioAssay, several laboratories
